Among the data in ChEMBL document CHEMBL1135354, “Synthesis and activity of a novel class of tribasic macrocyclic antibiotics: the triamilides” (2002) are MIC and ED50 values, retold here.

Holding throughout (assay type): functional
The subject of one experiment is Escherichia coli. The experiment in a line: In vitro minimum inhibitory concentration required to inhibit growth of Escherichia coli. The gist of the method:
(§1)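 Broth microdilution per NCCLS; E. coli 51A0150 (poultry lung) and P. multocida 59A0067 (turkey). Overnight BHI plate colonies suspended in saline to OD625 0.09 (0.5 McFarland), diluted 1:100 in BHI broth; final ~5×10^5 cfu/mL against 2-fold serial dilutions in BHI broth.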

Experiment [1] relates to Pasteurella multocida. The experiment can be described thus: Minimum inhibitory concentration required to inhibit growth of Pasteurella multocida in vitro by microdilution method. The gist of the method: as §1
Experiment [2] has as its system Pasteurella multocida. The experiment in a line: Effective dose required to inhibit Pasteurella multocida infection model in mouse by subcutaneous administration. The gist of the method: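 Mice infected intranasally with P. multocida (respiratory disease model); drug given subcutaneously 0.5 h post-infection at 5–80 mg/kg. ED50 derived from number of surviving mice 4 days after infection.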

Where [3] appears, read: Pasteurella multocida, sc, read-out: ED50.

Molecules are shown by their SMILES. Values after ≈ are worked out from the molar mass of the structure shown.

With `CC[C@H]1OC(=O)[C@H](C)[C@@H](O[C@H]2C[C@@](C)(OC)[C@@](O)(CN3CCCCC3)[C@H](C)O2)[C@H](C)[C@@H](O[C@@H]2O[C@H](C)C[C@H](N(C)C)[C@H]2O)[C@](C)(O)C[C@@H](C)CN[C@H](C)[C@@H](O)[C@]1(C)O`, the MIC is 0.39 µg/mL (≈ 0.469 µM) against Escherichia coli (Escherichia coli) and under 0.1 µg/mL in the experiment with Pasteurella multocida [1] (Pasteurella multocida, read-out: MIC). Moreover, the ED50 in the experiment on Pasteurella multocida [2] (setting [3]) was 40 mg/kg.

`CC[C@H]1OC(=O)[C@H](C)[C@@H](O[C@H]2C[C@@](C)(OC)[C@@](O)(CN(C)CC)[C@H](C)O2)[C@H](C)[C@@H](O[C@@H]2O[C@H](C)C[C@H](N(C)C)[C@H]2O)[C@](C)(O)C[C@@H](C)CN[C@H](C)[C@@H](O)[C@]1(C)O` (stereo in doubt; 8i): the MIC is 0.78 µg/mL (≈ 0.968 µM) in the experiment with Escherichia coli and under 0.1 µg/mL with Pasteurella multocida [1]. In the experiment with Pasteurella multocida [2], this compound had an ED50 of 7.2 mg/kg.

For `CC[C@H]1OC(=O)[C@H](C)[C@@H](O[C@H]2C[C@@](C)(OC)[C@@](O)(CN(C)CC)[C@H](C)O2)[C@H](C)[C@@H](O[C@@H]2O[C@H](C)C[C@H](N(C)C)[C@H]2O)[C@](C)(O)C[C@@H](C)CN[C@H](C)[C@@H](O)[C@]1(C)O` (stereo in doubt; 10g), the MIC stood at 0.39 µg/mL (≈ 0.484 µM) in the experiment with Escherichia coli (Escherichia coli) and 0.1 µg/mL (≈ 0.124 µM) against Pasteurella multocida [1]. Further, the ED50 with Pasteurella multocida [2] (setting [3]) was under 5 mg/kg.
